Reference: ChEMBL document CHEMBL4819015, “Design, synthesis, and biological evaluation of hederagenin derivatives with improved aqueous solubility and tumor resistance reversal activity” (Eur J Med Chem, 2021)
pIC50: −log10 of the molar value. In brackets after ≈: the same amount, converted by molar mass.

Assays:
[1] = target: T1, ATP-dependent translocase ABCB1 (Homo sapiens, UniProt P08183); assay: Reversal of P-glycoprotein mediated multidrug resistance in human KBV cells assessed as potentiation of paclitaxel-induced cytotoxicity by measuring cell survival rate at 10 uM measured after 72 hrs by MTT assay; type: cell-based
Summary of the method: (§1)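 KBV or MCF-7T cells were grown in DMEM with 10% heat-inactivated FCS, penicillin/streptomycin, 37 °C and 5% CO2, with periodic 10 nM paclitaxel to keep resistance; cells were used in exponential phase. Cells were exposed to test articles for 72 h, given MTT for about 2 h, the medium was removed and DMSO added. A570 gave the survival rate.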

[2] = Cytotoxicity against human KBV cells assessed as cell survival at 10 uM measured after 72 hrs by MTT assay; type: functional; settings: read-out: Activity; summary of the method: as §1
[3] = target: T1, ATP-dependent translocase ABCB1; assay: Inhibition of P-glycoprotein mediated Flutax1 efflux in human KBV cells assessed as Flutax1 accumulation at 5 uM […] by flowcytometry; type: cell-based
[4] = target: T1, ATP-dependent translocase ABCB1; assay: Inhibition of P-glycoprotein mediated Flutax1 efflux in human KBV cells assessed as Flutax1 accumulation at 10 uM measured after 2 hrs by flowcytometry; type: cell-based; settings: mcf-t, in the assay text read “human MCF-7T cells” for “human KBV cells”
[5] = target: T1, ATP-dependent translocase ABCB1; assay: Inhibition of P-glycoprotein mediated Rhodamine-123 efflux in human MCF-7T cells assessed as Rhodamine-123 accumulation measured after 2 hrs by flowcytometry; type: cell-based; settings: dose 5-10 µM
Summary of the method: (§2)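 KBV or MCF-7T cells were pretreated with or without compound for 2 h, then loaded with rhodamine 123 for 30 min. Cells were harvested and washed three times in PBS. Flow cytometry of 10,000 cells gave mean fluorescence intensity; mean ± SD, n = 3.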

[6] = Stability of compound in presence of Porcine liver esterase assessed as residual activity at pH 7.4 measured after 24 hrs; type: ADME; settings: pig, read-out: Stabilty
Summary of the method: (§3)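 Compound in PBS pH 7.4 with porcine liver esterase, shaken at 37 °C. Aliquots were taken at set times, diluted 10-fold and centrifuged at 14,000 rpm for 5 min. Supernatants were run on C18 HPLC with isocratic 95% methanol/water (0.1% TFA) at 1 mL/min, UV 306 nm. Percent remaining is relative to the 0 h sample.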

[7] = Aqueous solubility of compound in deionized water at 37 degC measured by UV-vis spectrophotometry
[8] = target: T1, ATP-dependent translocase ABCB1; assay: Inhibition of P-glycoprotein mediated Rhodamine-123 efflux in human KBV cells assessed as Rhodamine-123 accumulation measured after 2 hrs by flowcytometry; type: cell-based; settings: dose 5-10 µM; summary of the method: as §2
[9] = Stability of compound in presence of Porcine liver esterase assessed as residual activity at pH 7.4 measured after 12 hrs; type: ADME; settings: pig, read-out: Stabilty; summary of the method: as §3
[10] = Induction of apoptosis in human KBV cells assessed as accumulation of cells in Sub-G1 phase at 10 uM measured by flowcytometry method (reference value: 1.9%); type: functional
[11] = target: T1, ATP-dependent translocase ABCB1; assay: Reversal of P-glycoprotein mediated multidrug resistance in human KBV cells assessed as paclitaxel-mediated apoptosis by measuring accumulation of cells in Sub-G1 phase in at 10 uM measured by flowcytometry method (Rvb (paclitaxel)= 2.1%); type: cell-based
[12] = target: T1, ATP-dependent translocase ABCB1; assay: Reversal of P-glycoprotein mediated multidrug resistance in human KBV cells assessed as paclitaxel-mediated apoptosis by measuring accumulation of cells in Sub-G1 phase in at 5 uM measured by flowcytometry method (Rvb (paclitaxel)= 2.1%); type: cell-based
[13] = Stability of compound in presence of Porcine liver esterase assessed as residual activity at pH 7.4 measured after 4 hrs; type: ADME; settings: pig, read-out: Stabilty; summary of the method: as §3
[14] = Antitumour activity against human KBV cells xenografted in nude mouse assessed as paclitaxel-mediated tumour growth inhibition at 10 mg/kg; type: functional; settings: read-out: TGI
[15] = Antiproliferative activity against human KBV cells in presence of 100 nM Paclitaxel; type: functional, cell-based; summary of the method: as §1
[16] = Cytotoxicity against human KBV cells assessed as cell survival measured after 72 hrs by MTT assay; type: functional, cell-based; summary of the method: as §1
[17] = Cytotoxicity against human MCF-T cells assessed as cell survival measured after 72 hrs by MTT assay; type: functional, cell-based; summary of the method: as §1

T1 sequence (P08183 whole entry): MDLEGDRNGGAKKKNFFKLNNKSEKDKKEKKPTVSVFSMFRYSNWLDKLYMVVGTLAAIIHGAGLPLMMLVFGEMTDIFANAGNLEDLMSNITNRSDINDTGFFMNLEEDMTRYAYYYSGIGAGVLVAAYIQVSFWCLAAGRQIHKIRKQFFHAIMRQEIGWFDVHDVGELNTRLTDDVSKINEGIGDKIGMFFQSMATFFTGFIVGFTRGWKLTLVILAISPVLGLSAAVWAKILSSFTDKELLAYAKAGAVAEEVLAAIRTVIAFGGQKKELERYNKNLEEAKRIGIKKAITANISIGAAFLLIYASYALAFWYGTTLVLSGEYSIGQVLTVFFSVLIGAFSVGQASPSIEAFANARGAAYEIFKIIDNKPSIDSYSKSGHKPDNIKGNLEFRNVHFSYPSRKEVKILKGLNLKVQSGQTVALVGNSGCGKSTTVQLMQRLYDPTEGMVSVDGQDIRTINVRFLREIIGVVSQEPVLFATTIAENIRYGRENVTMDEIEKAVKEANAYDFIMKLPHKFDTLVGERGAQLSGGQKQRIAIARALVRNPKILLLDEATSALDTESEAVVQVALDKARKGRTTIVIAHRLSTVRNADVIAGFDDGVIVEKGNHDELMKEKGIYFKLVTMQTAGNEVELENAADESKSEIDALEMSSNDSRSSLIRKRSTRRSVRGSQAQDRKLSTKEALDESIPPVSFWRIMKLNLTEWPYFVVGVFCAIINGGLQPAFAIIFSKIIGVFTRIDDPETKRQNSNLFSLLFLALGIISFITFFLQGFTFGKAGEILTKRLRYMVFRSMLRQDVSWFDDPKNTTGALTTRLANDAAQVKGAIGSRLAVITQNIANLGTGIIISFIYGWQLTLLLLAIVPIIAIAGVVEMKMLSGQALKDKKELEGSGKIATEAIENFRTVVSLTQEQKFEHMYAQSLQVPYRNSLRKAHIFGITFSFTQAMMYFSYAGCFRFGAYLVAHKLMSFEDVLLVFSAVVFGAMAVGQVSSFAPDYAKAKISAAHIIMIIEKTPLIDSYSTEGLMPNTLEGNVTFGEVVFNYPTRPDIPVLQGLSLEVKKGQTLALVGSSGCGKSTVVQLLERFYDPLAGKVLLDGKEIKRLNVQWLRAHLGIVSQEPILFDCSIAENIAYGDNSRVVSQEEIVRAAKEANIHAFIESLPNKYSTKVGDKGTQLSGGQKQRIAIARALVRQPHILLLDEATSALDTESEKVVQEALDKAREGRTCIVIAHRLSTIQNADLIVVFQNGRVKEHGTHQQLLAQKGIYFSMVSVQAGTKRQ

## CC1(C)CC[C@]2(C(=O)N3CCCCC3)CC[C@]3(C)C(=CC[C@@H]4[C@@]5(C)Cc6nccnc6[C@@](C)(CO)[C@@H]5CC[C@]43C)[C@@H]2C1
[1]
  cell survival rate: 25.27%
[2]
  viability at 10 µM: 59.4%

## CC1(C)CC[C@]2(C(=O)OCC(=O)OCCOCCOCCOCCOCCOCCOCCOCCOCCOCCOCCOCCOCCO)CC[C@]3(C)C(=CC[C@@H]4[C@@]5(C)Cc6nccnc6[C@@](C)(CO)[C@@H]5CC[C@]43C)[C@@H]2C1
[1]
  cell survival rate: 39.13%
[2]
  viability at 10 µM: 73.3%

## CC1(C)CC[C@]2(C(=O)OCC(=O)OCCOCCOCCOCCO)CC[C@]3(C)C(=CC[C@@H]4[C@@]5(C)Cc6nccnc6[C@@](C)(CO)[C@@H]5CC[C@]43C)[C@@H]2C1
[1]
  cell survival rate: 25.88%
[2]
  viability at 10 µM: 75.4%

## CC1(C)CC[C@]2(C(=O)OCc3ccccc3)CC[C@]3(C)C(=CC[C@@H]4[C@@]5(C)Cc6nccnc6[C@@](C)(COC(=O)CCC(=O)OCCOCCOCCOCCO)[C@@H]5CC[C@]43C)[C@@H]2C1
[3]
  Activity: Active
[4]
  Activity: Active
[1]
  cell survival rate: 11.97%
[5]
  Activity: Dose-Dependent Effect
[6]
  remaining at 24 h: 78.9%
[7]; pH 7.4, read-out: solubility
  solubility: 21.6 µg/mL (≈ 24.7 µM)
[2]
  viability at 10 µM: 90.3%
[8]
  Activity: Dose-Dependent Effect
[9]
  remaining at 12 h: 81.8%
[10]
  Activity: 2.4%
[11]
  Activity: 48.9%
[12]
  Activity: 20.7%
[13]
  remaining at 4 h: 98.3%

## CN1CCN(C(=O)[C@]23CCC(C)(C)C[C@H]2C2=CC[C@@H]4[C@@]5(C)Cc6nccnc6[C@@](C)(CO)[C@@H]5CC[C@@]4(C)[C@]2(C)CC3)CC1
[1]
  cell survival rate: 23.51%
[2]
  viability at 10 µM: 124%

## CC1(C)CC[C@]2(C(=O)O)CC[C@]3(C)C(=CC[C@@H]4[C@@]5(C)Cc6cn[nH]c6[C@@](C)(CO)[C@@H]5CC[C@]43C)[C@@H]2C1
[1]
  cell survival rate: 99.31%
[2]
  viability at 10 µM: 109%

## CC1(C)CC[C@]2(C(=O)OCc3ccccc3)CC[C@]3(C)C(=CC[C@@H]4[C@@]5(C)Cc6cn[nH]c6[C@@](C)(CO)[C@@H]5CC[C@]43C)[C@@H]2C1
[1]
  cell survival rate: 21.95%
[2]
  viability at 10 µM: 83.1%

## CC1(C)CC[C@]2(C(=O)OCC(=O)OCCOCCO)CC[C@]3(C)C(=CC[C@@H]4[C@@]5(C)Cc6nccnc6[C@@](C)(CO)[C@@H]5CC[C@]43C)[C@@H]2C1
[1]
  cell survival rate: 26.15%
[2]
  viability at 10 µM: 81.7%

## CC1(C)CC[C@]2(C(=O)OCc3ccccc3)CC[C@]3(C)C(C(=O)C[C@@H]4[C@@]5(C)Cc6nccnc6[C@@](C)(CO)[C@@H]5CC[C@]43C)[C@@H]2C1 (some centres undefined)
[1]
  cell survival rate: 20.77%
[2]
  viability at 10 µM: 129%

## CC1(C)CC[C@]2(C(=O)OCc3ccccc3)CC[C@]3(C)C(=CC[C@@H]4[C@@]5(C)Cc6nccnc6[C@@](C)(CO)[C@@H]5CC[C@]43C)[C@@H]2C1
[1]
  cell survival rate: 18.17%
[14]
  inhibition in vivo at 10 mg/kg: 41.9%
[7]; pH 7.4, read-out: solubility
  solubility: 1.2 µg/mL (≈ 2.01 µM)
[15]
  pIC50: 8.62
[10]
  Activity: 2.3%
[11]
  Activity: 25.4%
[12]
  Activity: 15.6%

## CN(C)CCCOC(=O)[C@]12CCC(C)(C)C[C@H]1C1=CC[C@@H]3[C@@]4(C)Cc5nccnc5[C@@](C)(CO)[C@@H]4CC[C@@]3(C)[C@]1(C)CC2
[1]
  cell survival rate: 12.65%
[2]
  viability at 10 µM: 67.5%

## CC1(C)CC[C@]2(C(=O)N3CCOCC3)CC[C@]3(C)C(=CC[C@@H]4[C@@]5(C)Cc6nccnc6[C@@](C)(CO)[C@@H]5CC[C@]43C)[C@@H]2C1
[1]
  cell survival rate: 16.37%
[2]
  viability at 10 µM: 110%

## Cc1nc2c(s1)C[C@@]1(C)[C@@H](CC[C@]3(C)[C@@H]1CC=C1[C@@H]4CC(C)(C)CC[C@]4(C(=O)O)CC[C@]13C)[C@]2(C)CO
[1]
  cell survival rate: 61.78%
[2]
  viability at 10 µM: 96%

## COc1ccc(CCN(C)CCCC(C#N)(c2ccc(OC)c(OC)c2)C(C)C)cc1OC (centres undefined)
[10]
  Activity: 2.4%
[12]
  Activity: 40.6%

## CC1(C)CC[C@]2(C(=O)OCC(=O)OCCOCCOCCO)CC[C@]3(C)C(=CC[C@@H]4[C@@]5(C)Cc6nccnc6[C@@](C)(CO)[C@@H]5CC[C@]43C)[C@@H]2C1
[1]
  cell survival rate: 28.76%
[2]
  viability at 10 µM: 80.5%

## Cc1nc2c(s1)C[C@@]1(C)[C@@H](CC[C@]3(C)[C@@H]1CC=C1[C@@H]4CC(C)(C)CC[C@]4(C(=O)OCc4ccccc4)CC[C@]13C)[C@]2(C)CO
[1]
  cell survival rate: 27.85%
[2]
  viability at 10 µM: 98.6%

## CC1(C)CC[C@]2(C(=O)OCc3ccccc3)CC[C@]3(C)C(=CC[C@@H]4[C@@]5(C)Cc6nccnc6[C@@](C)(COC(=O)CCC(=O)OCCOCCO)[C@@H]5CC[C@]43C)[C@@H]2C1
[1]
  cell survival rate: 79.47%
[7]; pH 7.4
  solubility: Soluble
[2]
  viability at 10 µM: 72.7%

## CC1(C)CC[C@]2(C(=O)OCc3ccccc3)CC[C@]3(C)C(=CC[C@@H]4[C@@]5(C)Cc6nccnc6[C@@](C)(COC(=O)CCC(=O)OCCOCCOCCOCCOCCOCCOCCOCCOCCO)[C@@H]5CC[C@]43C)[C@@H]2C1
[1]
  cell survival rate: 15.38%
[7]; pH 7.4, read-out: solubility
  solubility: 546 µg/mL (≈ 500 µM)
[2]
  viability at 10 µM: 70.6%

## CC(=O)O[C@H]1C(=O)[C@@]2(C)[C@H]([C@H](OC(=O)c3ccccc3)[C@]3(O)C[C@H](OC(=O)[C@H](O)[C@@H](NC(=O)c4ccccc4)c4ccccc4)C(C)=C1C3(C)C)[C@]1(OC(C)=O)CO[C@@H]1C[C@@H]2O [PACLITAXEL]
[1]
  cell survival rate: 103.48%
[16]
  pIC50: 6.11
[10]
  Activity: 2.1%

## CC1(C)CC[C@]2(C(=O)O)CC[C@]3(C)C(=CC[C@@H]4[C@@]5(C)CC[C@H](O)[C@@](C)(CO)[C@@H]5CC[C@]43C)[C@@H]2C1 [HEDERAGENIN]
[1]
  cell survival rate: 107.17%

## CCN1CCN(C(=O)[C@]23CCC(C)(C)C[C@H]2C2=CC[C@@H]4[C@@]5(C)Cc6nccnc6[C@@](C)(CO)[C@@H]5CC[C@@]4(C)[C@]2(C)CC3)CC1
[1]
  cell survival rate: 16.67%
[2]
  viability at 10 µM: 120%

## CC1(C)CC[C@]2(C(=O)OCC(=O)OCCOCCOCCOCCOCCOCCOCCOCCOCCO)CC[C@]3(C)C(=CC[C@@H]4[C@@]5(C)Cc6nccnc6[C@@](C)(CO)[C@@H]5CC[C@]43C)[C@@H]2C1
[1]
  cell survival rate: 25.16%
[2]
  viability at 10 µM: 76%

## CC1(C)CC[C@]2(C(=O)OCc3ccccc3)CC[C@]3(C)C(=CC[C@@H]4[C@@]5(C)Cc6nccnc6[C@@](C)(COC(=O)CCC(=O)OCCOCCOCCOCCOCCOCCOCCOCCOCCOCCOCCOCCOCCO)[C@@H]5CC[C@]43C)[C@@H]2C1.CO
[1]
  cell survival rate: 15.93%
[7]; pH 7.4, read-out: solubility
  solubility: 789 µg/mL
[2]
  viability at 10 µM: 69.7%

## CC1(C)CC[C@]2(C(=O)OCc3ccccc3)CC[C@]3(C)C(=CC[C@@H]4[C@@]5(C)Cc6nccnc6[C@@](C)(COC(=O)CCC(=O)OCCOCCOCCO)[C@@H]5CC[C@]43C)[C@@H]2C1
[1]
  cell survival rate: 43.54%
[7]; pH 7.4
  solubility: Soluble
[2]
  viability at 10 µM: 82.5%

## CC[C@]1(O)C[C@H]2CN(CCc3c([nH]c4ccccc34)[C@@](C(=O)OC)(c3cc4c(cc3OC)N(C=O)[C@H]3[C@@](O)(C(=O)OC)[C@H](OC(C)=O)[C@]5(CC)C=CCN6CC[C@]43[C@@H]65)C2)C1 [VINCRISTINE]
[17]
  pIC50: 8.02
